Sampled rows, rich in hits. Any-hit rate of the full collection: about 1.8%.
NPY Y2 blocker: antagonists of human neuropeptide Y receptor Y2. inhibition, % at 2.7 µM. 140,000 compounds, 0.99% hits. NPY-Y2 expressing cells, antagonist mode; in the data active = inhibition above about 17%;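 also: 0% = vehicle with agonist challenge and 100% = reference antagonist with challenge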
NPY2 pot ag: human NPY-Y2 potentiation or agonism, primary screen; activation, % at 3.6 µM; 220,000 compounds, 0.45% hits; cells expressing NPY-Y2, potentiator/agonist read-out; AID 1359; P49146; in the data active = activation above about 27%;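 also: cells stimulated with NPY near EC25 plus isoproterenol at EC100; 0% = vehicle plus submaximal agonist and 100% = vehicle plus saturating agonist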
NPY-Y1 antag: antagonists of human neuropeptide Y receptor Y1. P25929. 200,000 compounds, 1% hits. inhibition, % at 3.6 µM. HEK293-CNG Y1 cells, membrane potential fluorescence; NPY at EC95, then isoproterenol. AID 1040;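 active = inhibition above the campaign mean inhibition of all tested compounds plus 3 SD, cut at about 20% in these data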;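 also: 0% = DMSO wells given NPY plus isoproterenol and 100% = isoproterenol alone without NPY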
Target sequence (P25929 whole entry, looked up): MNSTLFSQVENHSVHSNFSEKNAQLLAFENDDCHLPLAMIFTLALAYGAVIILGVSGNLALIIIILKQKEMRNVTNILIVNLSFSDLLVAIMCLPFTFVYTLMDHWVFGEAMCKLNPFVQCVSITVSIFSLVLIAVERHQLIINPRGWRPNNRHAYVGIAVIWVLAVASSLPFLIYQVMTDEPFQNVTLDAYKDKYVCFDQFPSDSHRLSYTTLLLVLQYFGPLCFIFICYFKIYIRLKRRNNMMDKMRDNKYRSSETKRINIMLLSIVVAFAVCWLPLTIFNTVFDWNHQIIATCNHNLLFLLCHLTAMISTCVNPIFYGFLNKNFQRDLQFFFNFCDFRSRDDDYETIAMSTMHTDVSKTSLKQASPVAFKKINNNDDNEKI
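Material: HEK293 cells with Y1 receptor plus CNG channel; times: compound incubation 1 h at room temperature, readout 45 min post-stimulation; signal: fluorescence, membrane potential probe; read-out basis: fluorescence ratio normalized to % inhibition between controls; benchmarks: full-block control isoproterenol-only wells, zero-block control NPY plus isoproterenol wells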
NPY-Y1 PAM-ag: human NPY-Y1 potentiation or agonism, primary screen; activation, % at 3.6 µM; 220,000 compounds, 0.37% hits; NPY-Y1 expressing cells, potentiator/agonist activation; in the data active = activation above about 33%, passing the limit was not always enough;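 also: cells stimulated with NPY at EC10 then isoproterenol at EC100; 0% = low agonist plus stimulus and 100% = saturating agonist plus stimulus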
An asterisk follows results filed as active; nt = no result shown.

SMILES	NPY Y2 blocker	NPY2 pot ag	NPY-Y1 antag	NPY-Y1 PAM-ag
C/C(=N\N=C(/N)SC1CC(=O)N(c2ccc(Br)cc2)C1=O)c1cccs1 (centres undefined)	-4	44*	-8	45*
O=C(CN1C(=O)C2C3C=CC(C3)C2C1=O)N1CCc2ccccc2C1 (centres undefined)	2	-21	-1	14
COCCCn1c(SCc2nnc(-c3ccc(OC)c(OC)c3)o2)nc2ccccc2c1=O	16	-6	14	-24
Cc1ccc(NCC(O)C(O)C(O)CO)c(N=Nc2ccccc2)c1C (centres undefined)	nt	98*	nt	99*
COc1ccccc1CNC(=O)N[C@@H](Cc1ccccc1)C(=O)O	1	2	4	19
COc1cccc(-c2csc(N3CCN(C(=S)Nc4ccccc4C)CC3)n2)c1	nt	8	-3	17
O=C(N/N=C/c1ccc2c(c1)OCO2)c1ccc(COc2cccc3cccnc23)cc1	nt	1	0	1
OCCN(/C=N/c1nc(-c2ccc(Br)cc2)cs1)CCO	-2	3	1	12
O=C(O)c1cc(-c2ccccc2)n(-c2ccc(Cl)cc2)n1	nt	-3	3	-19
O=C(Cc1cccs1)N(Cc1cccs1)C1(C(=O)NC2CCCC2)CCCCC1	50*	-11	51*	-16
COc1cccc(OCC(O)CN2CCOCC2)c1 (centres undefined)	2	45*	-6	60*
CCN(C(=O)COc1cc(=O)n(CC)c2ccccc12)c1cc(Cl)ccc1OC	17*	-25	23*	-15
CCC(C)(C(=O)NC1CCCCC1)N(Cc1cccs1)C(=O)Cc1cccs1 (centres undefined)	39*	1	59*	-42
Nc1ccc(-c2cc(-c3ccc(N)cc3)nc(-c3ccccc3)n2)cc1	-5	39*	-8	46*
COc1cccc(CNCCc2c[nH]c3ccccc23)c1OCc1ccccc1	24*	-15	50*	-51
CC1CCN(c2nc(-c3ccncc3)nc3ccccc23)CC1	30*	-41	31*	-58
Cc1ccc2c(CSc3nc4ccccc4c(=O)n3CCCO)cc(=O)oc2c1C	28*	-22	31*	-28
COc1cc(CCC(=O)NNC(=O)c2ccc(C)cc2)cc(OC)c1OC	nt	5	-4	3
C/C(=N\NC(=O)C(=O)Nc1cc(C)ccc1C)c1ccncc1	nt	-6	nt	13
O=C(c1ccccc1)N(NC(=O)C(O)(c1ccccc1)c1ccccc1)c1cccc(F)c1	31*	-4	53*	-44
c1ccc2c(c1)OCC(c1nnc3sc(-c4cnccn4)nn13)O2 (centres undefined)	3	-3	7	-2
COc1cc(N=Nc2cccc(S(N)(=O)=O)c2)c2ccccc2c1N	nt	52*	nt	61*
Cc1ccc(C(c2nnnn2C(C)(C)C)N(Cc2ccco2)Cc2cccs2)cc1 (centres undefined)	18*	-14	5	8
CC(NC(=O)c1cc(-c2ccc3c(c2)OCO3)nc2ccccc12)C(C)(C)C (centres undefined)	151*	-119	147*	-456
COc1cc(/C=C/C(=O)OCC(=O)NC2CCS(=O)(=O)C2)ccc1O (centres undefined)	-1	-1	-1	0
SMILES	NPY Y2 blocker	NPY2 pot ag	NPY-Y1 antag	NPY-Y1 PAM-ag
S=C(Nc1ccc(Cc2ccncc2)cc1)Nc1cccc(Cl)c1	nt	-4	-2	-5
Cc1cc(Cl)n2c(nc3cc(F)c(F)cc32)c1C#N	nt	-2	22*	-26
C#CC(=O)N(c1cccc(OC)c1)C(C(=O)NC1CCCC1)c1cccs1 (centres undefined)	0	47*	-4	55*
CC1CC(=O)NN=C1c1ccc(N)c([N+](=O)[O-])c1 (centres undefined)	78*	-18	65*	-69
Cc1ccc(S(=O)(=O)N(C)CC(=O)N2CCOCC2)cc1	0	-2	-3	4
Cn1c(C(O)C(O)c2ccccc2)nc2ccccc21 (centres undefined)	nt	6	-5	9
CC(O)CN1C(=O)C(CC(=O)Nc2ccc(Cl)cc2)SC1=Nc1ccccc1 (centres undefined)	-2	19	-5	11
COc1cc(/C=N/NC(=O)c2cccnc2)ccc1OC(=O)c1ccc2c(c1)OCO2	5	-10	-5	-6
O=C(O)CCCC(=O)Nc1nc(-c2ccc(F)cc2)cs1	1	-7	4	-13
COc1ccccc1CNC(=O)CSc1ccc(-c2cccc([N+](=O)[O-])c2)nn1	nt	-7	10	-35
CN(C)c1nccc(N(Cc2ccccc2)Cc2ccccc2)c1C#N	22*	-37	66*	-93
CC(=O)c1cc(CC(=O)N2CCc3c([nH]c4ccccc34)C2c2ccccn2)cs1 (centres undefined)	nt	2	22*	5
CCN(CC)CCN(C)c1ccc(N2C(=O)C3CC=CCC3C2=O)cc1[N+](=O)[O-] (centres undefined)	nt	8	-3	7
N#Cc1nc(COc2ccc(F)cc2)oc1N1CCC(Cc2ccccc2)CC1	37*	5	32*	-69
Cc1ccc(NC(=O)COc2ccc(Br)cc2C)cc1	4	-20	10	-32
CCOC(=O)CC(NC(=O)Cc1ccccc1)c1ccccc1Cl (centres undefined)	2	4	6	-24
O=C(NC1CCCC1)c1noc2c1CCCCC2	2	11	7	-22
COc1ccc(C(=O)C2CCCN(Cc3cccn3-c3nccs3)C2)cc1F (centres undefined)	nt	-3	20	-19
CC(C)(O)C(=O)NN(C(=O)c1ccccc1)c1ccc2ccccc2c1	-1	-3	5	14
Cc1cc(C(F)(F)F)n2nc(-c3sccc3-n3cccc3)cc2n1	1	-15	5	-9
CCN(CC)c1ccc(CNc2nc3ccccc3n2CC)cc1	nt	5	nt	2
Nc1ccc(N=Nc2ccccc2)c2ccccc12	nt	56*	nt	50*
CCc1nnc(NC(=O)C2(C)COC(c3ccc(OC)cc3)OC2)s1 (centres undefined)	nt	4	0	6
Cn1ncc(C#N)c1/N=C/N(Cc1ccccc1)Cc1ccccc1	26*	-32	22*	-70
CC(Nc1nc(N2CCCCC2)nc2ccccc12)c1ccccc1 (centres undefined)	45*	-16	46*	-26
CN(C)c1ccc(C(=O)OCc2ccccc2)cc1	8	-17	7	-31
Cc1ccccc1N=C(NOCc1ccc(Cl)cc1Cl)c1nonc1N	30*	-9	33*	-36
Cc1cc(C)c2c(-n3cccc3)nn(C)c2n1	1	7	-4	8
O=C(NCc1cccnc1)/C(=C\c1ccc(-c2ccc(Cl)c(Cl)c2)o1)S(=O)(=O)c1ccccc1	17*	-18	24*	-44
O=C1CCC(/C=C/c2ccccc2)=NN1Cc1ccccc1	nt	-19	10	-20
